Measured values reported in ChEMBL document CHEMBL4265871, “Novel alkylated azoles as potent antifungals” (Eur J Med Chem, 2017).
Converted amounts (≈) assume the structure as drawn.

What was measured:
[1] = Toxicity in human BEAS2B cells assessed as reduction in cell viability incubated for 24 hrs by resazurin dye based assay; conditions: BEAS-2B cells
How it was run: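 Toxicity tested in the nucleated lines A549 and BEAS-2B to give EC50 values. Selectivity index is EC50 against the mammalian line divided by the MIC against a given fungal strain.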

[2] = in vitro; conditions: mouse, mouse erythrocytes
[3] = Selectivity index, ratio of EC50 for toxicity in human BEAS2B cells to MIC50 for antifungal activity against Candida albicans ATCC 64124; assay type: cell-based; conditions: BEAS-2B cells, read-out: Selectivity Index
How it was run: (§1)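 Selectivity index is the EC50 against the mammalian line (A549 or BEAS-2B) divided by the MIC against the given fungal strain.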

[4] = Selectivity index, ratio of EC50 for toxicity in human BEAS2B cells to MIC50 for antifungal activity against ITC and FLC-resistant Candida albicans ATCC 1237; assay type: cell-based; conditions: BEAS-2B cells, read-out: Selectivity Index; how it was run: as §1
[5] = Selectivity index, ratio of EC50 for toxicity in human A549 cells to MIC50 for antifungal activity against Candida albicans ATCC 64124; assay type: cell-based; conditions: read-out: Selectivity Index; how it was run: as §1
[6] = test system: Nakaseomyces glabratus; assay: Antifungal activity against Candida glabrata ATCC 2001 incubated for 48 hrs by modified CLSI M27-A3 protocol based method; assay type: functional; conditions: ATCC 2001, 48 h
[7] = Selectivity index, ratio of EC50 for toxicity in human A549 cells to MIC50 for antifungal activity against ITC and FLC-resistant Candida albicans ATCC MYA-90819; assay type: cell-based; conditions: read-out: Selectivity Index; how it was run: as §1
[8] = test system: Candida albicans; assay: Antifungal activity against ITC and FLC-susceptible Candida albicans ATCC MYA-2876 incubated for 48 hrs by modified CLSI M27-A3 protocol based method; assay type: functional; conditions: ATCC MYA-2876, 48 h
How it was run: (§2)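 Because these Candida strains show trailing growth, MIC-2 was read, meaning 50% growth inhibition. Caspofungin and voriconazole were tested here; other controls came from earlier work.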

[9] = Selectivity index, ratio of […] for toxicity in human A549 cells to MIC50 for antifungal activity against Aspergillus flavus ATCC MYA-3631; assay type: cell-based; conditions: read-out: Selectivity Index
[10] = test system: Candida parapsilosis; assay: Antifungal activity against Candida parapsilosis ATCC 22019 incubated for 48 hrs by modified CLSI M27-A3 protocol based method; assay type: functional; conditions: Lodderomyces parapsilosis, ATCC 22019, 48 h; read-out: MIC100
How it was run: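 For C. albicans ATCC 10231, C. krusei ATCC 6258 and C. parapsilosis ATCC 22019, MIC-0 was read, meaning complete growth inhibition. For azole controls, MIC-2 (50% growth inhibition) was reported instead. Caspofungin and voriconazole were tested here; other controls came from earlier work.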

[11] = Selectivity index, ratio of EC50 for toxicity in human A549 cells to MIC50 for antifungal activity against ITC and FLC-resistant Candida albicans ATCC 1237; assay type: cell-based; conditions: read-out: Selectivity Index; how it was run: as §1
[12] = Selectivity index, ratio of EC50 for toxicity in human A549 cells to MIC50 for antifungal activity against ITC and FLC-susceptible Candida albicans ATCC MYA-2310; assay type: cell-based; conditions: read-out: Selectivity Index; how it was run: as §1
[13] = Selectivity index, ratio of EC50 for toxicity in human BEAS2B cells to MIC50 for antifungal activity against ITC and FLC-susceptible Candida albicans ATCC MYA-2876; assay type: cell-based; conditions: BEAS-2B cells, read-out: Selectivity Index
How it was run: (§3)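 Ratio of the compound's EC50 against BEAS-2B cells to its MIC against the named C. albicans strain. […] For C. albicans strains other than ATCC 10231, trailing growth meant MIC-2 was taken, meaning 50% growth inhibition.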

[14] = test system: Candida albicans; assay: Antifungal activity against ITC and FLC-susceptible Candida albicans ATCC MYA-2310 incubated for 48 hrs by modified CLSI M27-A3 protocol based method; assay type: functional; conditions: ATCC MYA-2310, 48 h
[15] = Selectivity index, ratio of EC50 for toxicity in human A549 cells to MIC50 for antifungal activity against Candida krusei ATCC 6258
[16] = Selectivity index, ratio of EC50 for toxicity in human BEAS2B cells to MIC100 for antifungal activity against Candida albicans ATCC 10231; assay type: cell-based; conditions: BEAS-2B cells, read-out: Selectivity Index; how it was run: as §1
[17] = Hemolytic activity in mouse erythrocytes assessed as hemolysis level at 1.95 ug/ml incubated for 1 hr at 37 degC; assay type: ADME, cell-based, Erythrocyte; conditions: read-out: Activity
How it was run: (§4)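 Mouse erythrocytes incubated 1 h at 37 °C with test agents over 1.95 to 125 µg/mL. Percent lysis is read for each concentration.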

[18] = Selectivity index, ratio of EC50 for toxicity in human BEAS2B cells to MIC50 for antifungal activity against ITC and FLC-resistant Candida albicans ATCC MYA-90819; assay type: cell-based; conditions: BEAS-2B cells, read-out: Selectivity Index; how it was run: as §3
[19] = test system: Aspergillus nidulans; assay: Antifungal activity against Aspergillus nidulans ATCC 38163 incubated for 48 hrs by CLSI M38-A2 protocol based method; assay type: functional; conditions: ATCC 38163, 48 h, read-out: MIC100
[20] = test system: Candida albicans; assay: Antifungal activity against ITC and FLC-resistant Candida albicans ATCC 1237 incubated for 48 hrs by modified CLSI M27-A3 protocol based method; assay type: functional; conditions: ATCC 1237, 48 h; how it was run: as §2
[21] = Hemolytic activity in mouse erythrocytes assessed as hemolysis level at 125 ug/ml incubated for 1 hr at 37 degC; assay type: ADME, cell-based, Erythrocyte; conditions: read-out: Activity; how it was run: as §4
[22] = Hemolytic activity in mouse erythrocytes assessed as hemolysis level at 7.8 ug/ml incubated for 1 hr at 37 degC; assay type: ADME, cell-based, Erythrocyte; conditions: read-out: Activity; how it was run: as §4
[23] = Selectivity index, ratio of […] for toxicity in human BEAS2B cells to MIC50 for antifungal activity against Aspergillus terreus ATCC MYA-3633; assay type: cell-based; conditions: BEAS-2B cells, read-out: Selectivity Index
[24] = Selectivity index, ratio of EC50 for toxicity in human A549 cells to MIC50 for antifungal activity against Candida glabrata ATCC 2001; assay type: cell-based; conditions: read-out: Selectivity Index; how it was run: as §1
[25] = Selectivity index, ratio of […] for toxicity in human BEAS2B cells to MIC50 for antifungal activity against Aspergillus nidulans ATCC 38163; assay type: cell-based; conditions: BEAS-2B cells, read-out: Selectivity Index
[26] = Selectivity index, ratio of EC50 for toxicity in human A549 cells to MIC50 for antifungal activity against ITC and FLC-resistant Candida albicans ATCC MYA-1003; assay type: cell-based; conditions: read-out: Selectivity Index; how it was run: as §1
[27] = Hemolytic activity in mouse erythrocytes assessed as hemolysis level at 15.6 ug/ml incubated for 1 hr at 37 degC; assay type: ADME, cell-based, Erythrocyte; conditions: read-out: Activity; how it was run: as §4
[28] = Selectivity index, ratio of […] for toxicity in human A549 cells to MIC50 for antifungal activity against Aspergillus nidulans ATCC 38163; assay type: cell-based; conditions: read-out: Selectivity Index
[29] = Selectivity index, ratio of EC50 for toxicity in human A549 cells to MIC for antifungal activity against Candida parapsilosis ATCC 22019
[30] = test system: Candida albicans; assay: Antifungal activity against ITC and FLC-resistant Candida albicans ATCC MYA-1003 incubated for 48 hrs by modified CLSI M27-A3 protocol based method; assay type: functional; conditions: ATCC MYA-1003, 48 h; how it was run: as §2
[31] = Selectivity index, ratio of EC50 for toxicity in human BEAS2B cells to MIC for antifungal activity against Candida parapsilosis ATCC 22019; conditions: BEAS-2B cells
[32] = test system: Aspergillus flavus; assay: Antifungal activity against Aspergillus flavus ATCC MYA-3631 incubated for 48 hrs by CLSI M38-A2 protocol based method; assay type: functional; conditions: ATCC MYA-3631, 48 h, read-out: MIC100

SMILES | EC50 at 24 h [1] | hemolysis at 1 h, 62.5 ug/ml [2] | selectivity ratio [3] | selectivity ratio [4] | selectivity ratio [5] | MIC50 [6] | selectivity ratio [7] | MIC50 [8] | selectivity ratio [9] | MIC [10] | selectivity ratio [11] | selectivity ratio [12] | selectivity ratio [13] | MIC50 [14] | selectivity ratio [15] | selectivity ratio [16] | hemolysis at 1 h, 1.95 ug/ml [17] | selectivity ratio [18] | MIC [19] | MIC50 [20] | further results
CCCCCCC(O)(Cn1cncn1)c1ccccc1Cl (centres undefined) | > 31.3 µg/mL | 81.7% | 1 | 32 | 1 | 3.2 µM (≈ 0.985 µg/mL) | 16 | 3.2 µM (≈ 0.985 µg/mL) | 8 to 16 | 0.39 µM (≈ 0.12 µg/mL) | 32 | 16 | 32 | 6.3 µM (≈ 1.94 µg/mL) | 261 | 4 | 0% | 16 | 0.19 µM (≈ 0.0585 µg/mL) | 3.2 µM (≈ 0.985 µg/mL) | hemolysis at 1 h, 125 ug/ml [21]: 92%; hemolysis at 1 h, 7.8 ug/ml [22]: 0%; selectivity ratio [23]: 65; selectivity ratio [24]: 32; selectivity ratio [25]: 522; selectivity ratio [26]: 4; hemolysis at 1 h, 15.6 ug/ml [27]: 0%; selectivity ratio [28]: 522; selectivity ratio [29]: 261; MIC50 [30]: 25.3 µM (≈ 7.79 µg/mL); selectivity ratio [31]: 261; MIC [32]: 6.3 to 12.7 µM (≈ 1.94 to 3.91 µg/mL)
CCCCCC(O)(Cn1cncn1)c1ccc(F)cc1F (centres undefined) | > 31.3 µg/mL | 25.2% | 4 | 4 | 4 | 26.4 µM (≈ 7.8 µg/mL) | 8 | 26.4 µM (≈ 7.8 µg/mL) | 2 | < 0.1 µM | 4 | 4 | 4 | 26.4 µM (≈ 7.8 µg/mL) | 130 | 16 | 0% | 8 | 3.3 µM (≈ 0.975 µg/mL) | 26.4 µM (≈ 7.8 µg/mL) | hemolysis at 1 h, 125 ug/ml [21]: 45.4%; hemolysis at 1 h, 7.8 ug/ml [22]: 0%; selectivity ratio [23]: 1; selectivity ratio [24]: 4; selectivity ratio [25]: 32; selectivity ratio [26]: 16; hemolysis at 1 h, 15.6 ug/ml [27]: 0.9%; selectivity ratio [28]: 32; selectivity ratio [29]: 1040; MIC50 [30]: 6.6 µM (≈ 1.95 µg/mL); selectivity ratio [31]: 1040; MIC [32]: 52.8 µM (≈ 15.6 µg/mL)
